Source: ChEMBL document CHEMBL2163325, “Discovery of phosphoinositide 3-kinases (PI3K) p110β isoform inhibitor 4-[2-hydroxyethyl(1-naphthylmethyl)amino]-6-[(2S)-2-methylmorpholin-4-yl]-1H-pyrimidin-2-one, an effective antithrombotic agent without associated bleeding and insulin resistance” (Bioorg Med Chem Lett, 2012)

Columns and labels:
[1] = target: Phosphatidylinositol 4,5-bisphosphate 3-kinase catalytic subunit beta isoform (Homo sapiens, UniProt P42338); experiment: Inhibition of human recombinant His6-tagged PI3K p110beta expressed in baculovirus infected cells using DiC8-PI(4,5)P2 as substrate after 20 mins by AlphaScreen assay
Phosphatidylinositol 4,5-bisphosphate 3-kinase catalytic subunit beta isoform, sequence (P42338 whole entry, canonical isoform): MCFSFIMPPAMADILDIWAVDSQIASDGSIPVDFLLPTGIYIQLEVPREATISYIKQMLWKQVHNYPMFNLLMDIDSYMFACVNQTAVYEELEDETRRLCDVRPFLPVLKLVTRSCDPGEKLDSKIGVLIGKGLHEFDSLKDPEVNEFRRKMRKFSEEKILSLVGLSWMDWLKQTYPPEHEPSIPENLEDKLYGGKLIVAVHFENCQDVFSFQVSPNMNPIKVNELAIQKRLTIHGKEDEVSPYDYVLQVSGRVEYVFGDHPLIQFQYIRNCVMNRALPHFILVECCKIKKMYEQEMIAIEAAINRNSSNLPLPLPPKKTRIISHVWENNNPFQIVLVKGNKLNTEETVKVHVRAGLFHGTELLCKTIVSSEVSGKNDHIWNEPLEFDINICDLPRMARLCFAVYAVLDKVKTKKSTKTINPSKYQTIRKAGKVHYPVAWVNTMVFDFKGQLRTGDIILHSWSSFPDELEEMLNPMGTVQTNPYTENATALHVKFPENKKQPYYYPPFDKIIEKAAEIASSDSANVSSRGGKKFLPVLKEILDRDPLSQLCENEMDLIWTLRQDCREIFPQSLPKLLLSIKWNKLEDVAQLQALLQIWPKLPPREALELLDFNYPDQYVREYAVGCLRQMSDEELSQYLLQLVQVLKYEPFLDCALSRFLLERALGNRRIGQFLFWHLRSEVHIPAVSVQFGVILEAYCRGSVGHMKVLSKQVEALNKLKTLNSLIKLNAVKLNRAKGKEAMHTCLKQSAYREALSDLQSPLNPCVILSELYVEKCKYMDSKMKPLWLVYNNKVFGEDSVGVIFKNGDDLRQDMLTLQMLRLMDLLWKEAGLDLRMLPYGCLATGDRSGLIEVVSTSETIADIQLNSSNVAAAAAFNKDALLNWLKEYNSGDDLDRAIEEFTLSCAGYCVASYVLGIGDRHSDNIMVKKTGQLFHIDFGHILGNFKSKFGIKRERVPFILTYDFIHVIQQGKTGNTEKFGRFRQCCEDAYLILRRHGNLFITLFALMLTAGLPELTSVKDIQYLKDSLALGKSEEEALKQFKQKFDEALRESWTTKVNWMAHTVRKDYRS

[2] = Clearance in fasted Beagle dog at 1 umol/kg, iv and 2 umol/kg, po; format: ADME, organism-based, Canis lupus familiaris; settings: in vivo
Procedure, shortened: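 Fasted male Beagle dogs, iv and po (N = 2 per route). Parameters derived by noncompartmental analysis of plasma concentrations.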

[3] = Half life in human liver microsomes at 2 uM; format: ADME, Microsome
[4] = system: Canis familiaris; experiment: Ex-vivo antiplatelet activity in iv dosed Beagle dog whole blood assessed as inhibition of ADP-induced platelet aggregation administered as bolus infusion for 1 min followed by continuous infusion for 29 mins; format: functional, organism-based; settings: Canis lupus familiaris
Procedure, shortened: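 Anaesthetized, intubated, ventilated beagles (N = 2). Femoral artery intima damaged and flow reduced to give cyclic flow reductions. Control period vehicle iv (30% cyclodextrin). Then 5 ascending 30-min periods, each a bolus over 1 min plus continuous infusion for 29 min. Tongue incision bleeding time from 15 min, capped at 15 min. Blood at 20 min for ex vivo aggregation and plasma level. EC50 fitted sigmoidally; EC_BT:2 from an exponential fit.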

[5] = target: T1, Phosphatidylinositol 4,5-bisphosphate 3-kinase catalytic subunit delta isoform (Homo sapiens, UniProt O00329); experiment: Inhibition of human recombinant His6-tagged PI3K p110delta expressed in baculovirus infected cells using DiC8-PI(4,5)P2 as substrate after 20 mins by AlphaScreen assay
T1 sequence (O00329 whole entry): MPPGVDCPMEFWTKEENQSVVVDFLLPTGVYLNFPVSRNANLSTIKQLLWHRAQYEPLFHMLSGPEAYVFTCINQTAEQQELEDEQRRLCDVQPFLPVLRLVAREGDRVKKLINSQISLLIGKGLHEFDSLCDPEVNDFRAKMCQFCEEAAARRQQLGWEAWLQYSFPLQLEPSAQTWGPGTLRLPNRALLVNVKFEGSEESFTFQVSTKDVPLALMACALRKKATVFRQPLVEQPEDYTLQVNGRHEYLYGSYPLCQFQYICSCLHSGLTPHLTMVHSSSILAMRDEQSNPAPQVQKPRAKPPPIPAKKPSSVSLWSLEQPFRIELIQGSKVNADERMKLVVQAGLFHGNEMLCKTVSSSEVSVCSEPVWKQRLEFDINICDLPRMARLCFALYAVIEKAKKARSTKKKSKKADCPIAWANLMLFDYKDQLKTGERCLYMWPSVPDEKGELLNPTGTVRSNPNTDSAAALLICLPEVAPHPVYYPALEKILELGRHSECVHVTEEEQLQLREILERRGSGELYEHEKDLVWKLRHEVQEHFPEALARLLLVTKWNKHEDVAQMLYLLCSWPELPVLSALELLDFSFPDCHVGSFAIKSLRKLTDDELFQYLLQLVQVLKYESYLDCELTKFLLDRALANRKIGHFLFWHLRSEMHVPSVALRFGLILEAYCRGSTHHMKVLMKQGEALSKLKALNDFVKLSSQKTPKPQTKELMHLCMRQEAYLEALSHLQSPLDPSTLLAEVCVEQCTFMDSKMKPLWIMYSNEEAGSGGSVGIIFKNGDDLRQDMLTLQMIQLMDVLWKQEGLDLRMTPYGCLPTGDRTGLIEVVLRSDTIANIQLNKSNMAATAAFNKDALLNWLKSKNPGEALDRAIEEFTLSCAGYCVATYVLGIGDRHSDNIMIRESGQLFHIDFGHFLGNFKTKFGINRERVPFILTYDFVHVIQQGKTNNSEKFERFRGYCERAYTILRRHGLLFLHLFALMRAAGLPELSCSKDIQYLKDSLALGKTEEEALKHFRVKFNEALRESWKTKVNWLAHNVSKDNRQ

[6] = target: Cytochrome P450 2C9 (Homo sapiens, UniProt P11712); experiment: Inhibition of CYP2C9; format: ADME
Cytochrome P450 2C9, sequence (P11712 whole entry): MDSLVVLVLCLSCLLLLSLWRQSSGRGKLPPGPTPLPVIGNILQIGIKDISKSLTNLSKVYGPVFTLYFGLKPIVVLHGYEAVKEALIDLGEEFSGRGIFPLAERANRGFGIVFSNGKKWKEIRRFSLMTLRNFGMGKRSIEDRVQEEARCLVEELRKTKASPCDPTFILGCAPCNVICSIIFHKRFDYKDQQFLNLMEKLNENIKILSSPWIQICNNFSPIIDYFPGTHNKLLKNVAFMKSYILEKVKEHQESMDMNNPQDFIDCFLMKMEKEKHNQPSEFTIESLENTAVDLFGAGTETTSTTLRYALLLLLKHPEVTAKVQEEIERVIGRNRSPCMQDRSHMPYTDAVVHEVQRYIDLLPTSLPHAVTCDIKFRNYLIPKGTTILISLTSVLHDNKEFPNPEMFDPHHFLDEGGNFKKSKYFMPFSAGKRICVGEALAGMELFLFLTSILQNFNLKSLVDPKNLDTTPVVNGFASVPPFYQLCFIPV

[7] = Antiplatelet activity in human whole blood assessed as inhibition of ADP-induced platelet aggregation by impedance aggregometry; format: functional, tissue-based
Procedure, shortened: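 Citrated whole blood drawn by venipuncture from healthy human donors or beagle dogs, sodium citrate at 11 mM final in blood. ADP-induced aggregation read by Multiplate impedance aggregometry. N > 3.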

**Q.** For `C[C@H]1CN(c2cc(N(CCO)Cc3cccc4ccccc34)[nH]c(=O)n2)CCO1`, which IC50 [1] is on record?
**A.** 38 nM

**Q.** What about the clearance [2] of the same compound?
**A.** 18 mL/min/kg

**Q.** And the half-life at 2 µM [3]?
**A.** > 2.88 h

**Q.** What about the EC50 [4] of the same compound?
**A.** 1100 nM

**Q.** What about the inhibition [4] of the same compound?
**A.** Dose-dependent effect

**Q.** What about the IC50 [5] of the same compound?
**A.** 168 nM

**Q.** And the IC50 [6]?
**A.** 4000 nM

**Q.** And the IC50 [7]?
**A.** 2100 nM
